As a reminder, the IC50 is the point on the concentration scale where inhibition reaches its midpoint.

For data set [1], the system named is immune cell infiltration into BAL of BALB/c mice. The data set is described as follows: Mouse model of allergic airway hypereosinophilia. The conditions noted are these: for effect on influx of macrophages into BAL: OVA-challenged mice. Type of data set: in vivo.
The subject of data set [2] is CXCL12-induced intracellular Ca^2+ mobilization in BCR-ABL expressing murine pro/pre B cells. Kind of data set: CXCL12-induced Ca2+ mobilization assay. In kind it is cell-based, mouse. On the technique in general: Calcium flux is commonly read through the fluorescence of an indicator in the cells.
The conditions of data set [3]: cited from earlier work.
The test system of the next data set is CXCR4-tropic HIV-1. Kind of data set: X4-HIV-1 inhibition assay in TZM-bl reporter cells. In kind it is cell-based. The conditions noted are these: for fold increase of antiviral (anti-HIV-1) activity over WSC02: ratio of IC50 values vs WSC02.
Data set [4] concerns MC903-induced skin inflammation of ears of BALB/c mice. Kind of data set: Mouse model of atopic dermatitis. In kind it is in vivo.
For the next data set, the system named is mice. Kind of data set: Observation of visible or behavioral adverse effects in mice. Type of data set: in vivo, mouse. The conditions noted are these: administered topically onto the ears or intranasally into lungs of mice.
In another data set the target is CXCR4 (Homo sapiens, UniProt P61073). The data set is described as follows: CXCR4 12G5 antibody competition assay on SupT1 cells. In kind it is binding.
A further data set deals with zebrafish embryos. The data set is described as follows: Toxicity in zebrafish embryos. Type of data set: in vivo. In outline:
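Wild-type embryos dechorionated at 24 hpf with 1 mg/mL pronase in E3, then exposed 24 h in E3 containing peptide. Two independent assays per concentration, each on 10 × 3 embryos. Controls: PBS solvent diluted in E3 matching the highest-dose amount, and pleurocidin peptide NRC-03. Scored at 48 hpf by stereomicroscope: lysis/necrosis, delay/malformations, heart edema/reduced or absent circulation.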

Data set [5] has as its system SupT1 migration towards a CXCL12 gradient. The data set is described as follows: Transwell cell migration assay. Type of data set: cell-based. Summed up: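 SupT1 cells (0.75 × 10^5) in RPMI with 0.1% BSA go into the upper chamber of a 5 μm polycarbonate transwell, with or without compound, and settle ~15 min. The lower chamber holds buffer with or without 100 ng/mL CXCL12 plus compound. After 4 h of migration at 37 °C (5% CO2), lower-chamber cells are counted by CellTiter-Glo and normalized to CXCL12-only. Mean ± SEM, n = 3; fold values compare IC50s.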

[6] abbreviates: 12.6 μmol/kg intranasal, 2 h before each OVA challenge, BAL on day 8, mean ± SEM.
[7] abbreviates: 315 nmol/ear topically daily, day 11, mean ± SEM.
Where [8] appears, read: 16 μmol/kg intranasal, 2 h before each OVA challenge, BAL on day 8, mean ± SEM.
Where [9] appears, read: 2.5 nmol/ear every two days, day 11 (disease inducer).
The mark [10] stands for this setting: 20 nmol/ear topically daily, day 11, mean ± SEM.

Where no end group is shown, it is not given here.

Chain of CXCR4 (P61073 whole entry): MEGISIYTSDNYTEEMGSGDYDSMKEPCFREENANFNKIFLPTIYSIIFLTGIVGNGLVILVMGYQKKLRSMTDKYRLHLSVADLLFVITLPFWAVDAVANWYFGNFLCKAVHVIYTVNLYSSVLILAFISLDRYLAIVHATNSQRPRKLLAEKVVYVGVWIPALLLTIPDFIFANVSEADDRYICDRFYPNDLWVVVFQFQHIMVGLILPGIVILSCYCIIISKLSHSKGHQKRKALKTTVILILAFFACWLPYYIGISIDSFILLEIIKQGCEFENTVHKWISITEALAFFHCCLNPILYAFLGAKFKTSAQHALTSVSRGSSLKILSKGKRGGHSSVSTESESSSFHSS

As for `c1cc(CN2CCCNCCNCCCNCC2)ccc1CN1CCCNCCNCCCNCC1` [AMD3100, Plerixafor], in data set [1] (setting [6]), the “inhibition of recruitment of B cells into BAL” value is listed as 47 ± 17%, the “inhibition of recruitment of T cells into BAL” value is on record as 47 ± 15%, the “inhibition of recruitment of eosinophils into BAL” value was determined as 56 ± 13% and the “inhibition of recruitment of neutrophils into BAL” value was 57 ± 14%. The “inhibition of recruitment of total cells into BAL” value in data set [1] (setting [6]) is recorded as 41 ± 13%. In data set [2] (1 μmol/L compound), the “effect on CXCL12-induced Ca2+ mobilization” value is “reduced Ca^2+ mobilization”. In addition, the “effect on CXCL12-induced Ca2+ mobilization” value in [2] (10 μmol/L compound) is given as “completely abrogated”. The “stability towards plasma proteases” value in data set [3] is reported as “resistant to plasma proteases”. Moreover, the half-maximal inhibitory concentration (IC50) with CXCR4-tropic HIV-1 (Human immunodeficiency virus 1, TZM-bl, read-out: IC50±SEM X4-HIV-1) was 12 ± 2 nM. Moreover, in data set [4] (setting [7]), the “inhibition of MC903 induced ear thickness” value came out at 25 ± 7% and the “inhibition of disease score” value is reported as 18 ± 6%.

For the compound `CC[C@H](C)[C@H](N)C(=O)N[C@@H](CC(C)C)C(=O)N[C@@H](CCCNC(=N)N)C(=O)N[C@@H](Cc1c[nH]c2ccccc12)C(=O)N[C@@H](CO)C(=O)N[C@@H](CCCNC(=N)N)C(=O)N[C@@H](CCCCN)C(=O)N[C@@H](CC(C)C)C(=O)N1CCC[C@H]1C(=O)N[C@@H](CS)C(=O)N[C@H](C(=O)N[C@@H](CO)C(=O)O)C(C)C` [JM#21], in data set [1] (setting [8]), the “inhibition of recruitment of B cells into BAL” value is listed as 71 ± 5%, the “inhibition of recruitment of T cells into BAL” value stood at 73 ± 13%, the “inhibition of recruitment of eosinophils into BAL” value was found to be 80 ± 1% and the “inhibition of recruitment of neutrophils into BAL” value is given as 42 ± 15%. In data set [1] (16 μmol/kg intranasal), the “effect on influx of macrophages into BAL” value is recorded as “not macrophages”. Also, in the data set on mice, the “visible or behavioral adverse effects” value was “did not observe visible or behavioral adverse effects”. The concentration for half-maximal inhibition (IC50) on CXCR4 is 220 ± 20 nM. In addition, on CXCR4 (vs AMD3100), the “fold more active than AMD3100 in 12G5 competition” value was “about 3 fold”. Also, on CXCR4 (vs WSC02), the “fold more active than WSC02 in 12G5 competition” value is listed as around 2 fold. The “toxicity in zebrafish embryos (acute, developmental, cardiotoxicity)” value with zebrafish embryos (exposure 24 h from 24 hpf, 3, 30 and 300 μmol/L, 60 embryos per group) is listed as “not toxic”. Besides, in data set [5] (vs WSC02), the “fold more efficient than WSC02 in blocking migration” value stood at 33 fold. In addition, in [5] (vs wild type peptide EPI-X4), the “fold more efficient than EPI-X4 in blocking migration” value is “more than 1400 fold”. In addition, in [4] (400 nmol/ear topically daily, day 11, mean ± SEM), the “inhibition of MC903-induced ear thickening” value was determined as 88 ± 4%.

Take `C=C1/C(=C\C=C2/CCC[C@]3(C)[C@@H]([C@H](C)/C=C/[C@@H](O)C4CC4)CC[C@@H]23)C[C@@H](O)C[C@@H]1O` [MC903, calcipotriol hydrate]: in data set [4] (setting [9]), the “disease score (0-12, Table 3)” value came out at 9.4 ± 0.1 and the “increase of the ear thickness as compared to control” value was 3.1 ± 0.1 fold.

Regarding `C[C@@H]1C[C@H]2[C@@H]3CCC4=CC(=O)C=C[C@]4(C)[C@@]3(F)[C@@H](O)C[C@]2(C)[C@@]1(O)C(=O)CO` [dexamethasone], in data set [4] (setting [10]), the “inhibition of MC903-induced ear thickening” value came out at 96 ± 2% and the “inhibition of disease score” value was determined as 97 ± 2%.

Turning to GRRKRKWLRRIGKGVKIIGGAALDHL-NH2 [NRC-03], the “toxicity in zebrafish embryos (positive control)” value in the data set with zebrafish embryos (6 μmol/L, exposure 24 h) is given as “acutely toxic”.

H-ILRWSKKVPCVS [JM#1]: the “fold increase of antiviral (anti-HIV-1) activity over WSC02” value in the data set on CXCR4-tropic HIV-1 is given as 9 fold.

Regarding H-IVRWSKKFPCVS [JM#7], the “fold increase of antiviral (anti-HIV-1) activity over WSC02” value in the data set on CXCR4-tropic HIV-1 was “about 2 fold”.

H-IVRWSKKVPCVS [WSC02]: in the data set on mice, the “visible or behavioral adverse effects” value was “did not observe visible or behavioral adverse effects”.

As for H-LVRYTKKVPQVSTPTL [EPI-X4], in data set [1] (setting [8]), the “inhibition of recruitment of B cells into BAL” value is given as 54 ± 9%, the “inhibition of recruitment of T cells into BAL” value worked out at 61 ± 8%, the “inhibition of recruitment of eosinophils into BAL” value turned out to be 76 ± 7% and the “inhibition of recruitment of neutrophils into BAL” value was determined as 63 ± 7%. The “effect on influx of macrophages into BAL” value in data set [1] (16 μmol/kg intranasal) is “not macrophages”. The “effect on CXCL12-induced Ca2+ mobilization” value in data set [2] (at the tested concentrations) was “almost inactive”. In addition, the “visible or behavioral adverse effects” value with mice was “did not observe visible or behavioral adverse effects”. On CXCR4, this compound came in with an IC50 of 3240 ± 620 nM.

These data come from paper PMC8463264 (Acta Pharmaceutica Sinica. B, 2020).
